# Assay results from ChEMBL document CHEMBL5712078, “BRD9 Inhibition, Alone or in Combination with Cytostatic Compounds as a Therapeutic Approach in Rhabdoid Tumors” (Int J Mol Sci, 2017).
# Activity calls are given as the source filed them. The calls are words filed in the database; no cut-off is given here.
# Tests used:
# G-401 [1] = assay: Induction of apoptosis in human G-401 cells assessed as necrotic cells at 5 uM incubated for 72 hrs by flow cytometry analysis (Rvb= 6.2+/-0.8 %); type: functional
# Procedure, shortened: (§1)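 Annexin V/PI flow assay. G401 at 10,000 cells/mL and BT12 or Chla266 at 30,000 cells/mL were seeded in 12-well plates. Next day medium was replaced with medium holding I-BRD9 or BI-9564 at 0, 5, 10 or 20 µM final for 72 h. Cells were washed in PBS, stained with FITC-Annexin V and propidium iodide for 15 min in the dark at room temperature, then read by flow cytometry. Percentage of dead cells, n ≥3, mean ± SD, one-way ANOVA versus control.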
# BT-12 [2] = assay: Induction of cell cycle arrest in human BT-12 cells assessed as accumulation of cells at G1 phase incubated for 72 hrs by flow cytometry analysis; type: functional, cell-based; conditions: dose 5-20 µM
# Procedure, shortened: (§2)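 Cell cycle. Seeding and 72 h treatment as for the apoptosis assay, with I-BRD9 or BI-9564 at 0, 5, 10 or 20 µM final. A 100 µL cell suspension was stained with DAPI and read by flow cytometry. Percentage of cells in G1, n ≥3, mean ± SD, one-way ANOVA versus control.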
# CHLA-266 [3] = assay: Induction of cell cycle arrest in human CHLA-266 cells assessed as accumulation of cells at G1 phase incubated for 72 hrs by flow cytometry analysis; type: functional, cell-based; conditions: dose 5-20 µM
# Procedure, shortened: (§3)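 72 h DAPI flow-cytometry cell-cycle assay. Chla266 in IMDM/20% FBS seeded at 30,000 cells/mL; G401 in DMEM/10% FBS at 10,000 cells/mL; 1 mL/well, 37 °C, 5% CO2. Next day the medium was replaced with inhibitor at final 0, 5, 10 or 20 µM. Cells were harvested, PBS-washed, and the G1 percentage was read. n ≥ 3, mean ± SD, one-way ANOVA vs control.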
# G-401 [4] = assay: Induction of apoptosis in human G-401 cells assessed as necrotic cells incubated for 72 hrs by flow cytometry analysis; type: functional, cell-based; conditions: dose 5-20 µM; procedure, shortened: as §1
# G-401 [5] = assay: Induction of cell cycle arrest in human G-401 cells assessed as accumulation of cells at G1 phase at 10 uM incubated for 72 hrs by flow cytometry analysis (reference value: 51.7+/-2%); type: functional; procedure, shortened: as §3
# CHLA-266 [6] = assay: Induction of apoptosis in human CHLA-266 cells assessed as necrotic cells at 20 uM incubated for 72 hrs by flow cytometry analysis (Rvb= 5.4+/-1.0 %); type: functional; procedure, shortened: as §1
# CHLA-266 [7] = assay: Anti-proliferative activity against human CHLA-266 cells assessed as cell viability incubated for 72 hrs by MTT assay; type: functional, cell-based; conditions: CHLA-266, 72 h
# Procedure, shortened: (§4)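 MTT proliferation assay. Cells were seeded at 3000 (BT16, KD, G401) or 5000 (BT12, Chla266) cells per well and drug was added after 24 h, final 0.001–100 µM. Read at 72 or 144 h; 144 h wells got fresh medium and drug on day 3. MTT for 3 h, formazan dissolved in isopropanol/0.04 N HCl, absorbance at 570/630 nm. Technical triplicates, ≥3 independent runs, IC50 derived.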
# BT-12 [8] = assay: Induction of cell cycle arrest in human BT-12 cells assessed as accumulation of cells at G1 phase at 10 uM incubated for 72 hrs by flow cytometry analysis (reference value: 65+/-3.9%); type: functional; procedure, shortened: as §2
# BT-12 [9] = assay: Induction of cell cycle arrest in human BT-12 cells assessed as accumulation of cells at G1 phase at 5 uM incubated for 72 hrs by flow cytometry analysis (reference value: 65+/-3.9%); type: functional; procedure, shortened: as §2
# CHLA-266 [10] = assay: Cytotoxicity against human CHLA-266 cells assessed as change in cell viability at 5 to 20 uM treated for 72 hrs; type: functional, cell-based; conditions: dose 5-20 µM; procedure, shortened: as §1
# BT-12 [11] = assay: Anti-proliferative activity against human BT-12 cells assessed as cell viability incubated for 144 hrs by MTT assay; type: functional, cell-based; conditions: BT-12, 144 h; procedure, shortened: as §4
# [12] = Anti-proliferative activity against human KD cells assessed as cell viability incubated for 72 hrs by MTT assay; type: functional, cell-based; procedure, shortened: as §4
# G-401 [13] = assay: Anti-proliferative activity against human G-401 cells assessed as cell viability incubated for 144 hrs by MTT assay; type: functional, cell-based; conditions: G-401, 144 h; procedure, shortened: as §4
# CHLA-266 [14] = assay: Induction of apoptosis in human CHLA-266 cells assessed as necrotic cells incubated for 72 hrs by flow cytometry analysis; type: functional, cell-based; conditions: dose 5-20 µM; procedure, shortened: as §1
# [15] = Anti-proliferative activity against human KD cells assessed as cell viability incubated for 144 hrs by MTT assay; type: functional, cell-based; procedure, shortened: as §4
# BT-12 [16] = assay: Induction of apoptosis in human BT-12 cells assessed as necrotic cells at 10 uM incubated for 72 hrs by flow cytometry analysis (reference value: 10.1+/-2.2%); type: functional; procedure, shortened: as §1
# G-401 [17] = assay: Anti-proliferative activity against human G-401 cells assessed as cell viability incubated for 72 hrs by MTT assay; type: functional, cell-based; conditions: G-401, 72 h; procedure, shortened: as §4
# G-401 [18] = assay: Induction of apoptosis in human G-401 cells assessed as necrotic cells at 10 uM incubated for 72 hrs by flow cytometry analysis (Rvb= 6.2+/-0.8 %); type: functional; procedure, shortened: as §1
# [19] = Anti-proliferative activity against human BT-16 cells assessed as cell viability incubated for 72 hrs by MTT assay; type: functional, cell-based; conditions: BT-16, 72 h; procedure, shortened: as §4
# BT-12 [20] = assay: Anti-proliferative activity against human BT-12 cells assessed as cell viability incubated for 72 hrs by MTT assay; type: functional, cell-based; conditions: BT-12, 72 h; procedure, shortened: as §4
# CHLA-266 [21] = assay: Anti-proliferative activity against human CHLA-266 cells assessed as cell viability incubated for 144 hrs by MTT assay; type: functional, cell-based; conditions: CHLA-266, 144 h; procedure, shortened: as §4
# G-401 [22] = assay: Induction of apoptosis in human G-401 cells assessed as necrotic cells at 20 uM incubated for 72 hrs by flow cytometry analysis (Rvb= 6.2+/-0.8 %); type: functional; procedure, shortened: as §1
# CHLA-266 [23] = assay: Induction of cell cycle arrest in human CHLA-266 cells assessed as accumulation of cells at G1 phase at 5 uM incubated for 72 hrs by flow cytometry analysis (reference value: 74.1+/-3.2%); type: functional; procedure, shortened: as §2
# BT-12 [24] = assay: Induction of apoptosis in human BT-12 cells assessed as necrotic cells at 20 uM incubated for 72 hrs by flow cytometry analysis (Rvb=10.1+/-2.2%); type: functional; procedure, shortened: as §1
# CHLA-266 [25] = assay: Induction of apoptosis in human CHLA-266 cells assessed as necrotic cells at 10 uM incubated for 72 hrs by flow cytometry analysis (Rvb= 5.4+/-1.0 %); type: functional; procedure, shortened: as §1
# G-401 [26] = assay: Induction of cell cycle arrest in human G-401 cells assessed as accumulation of cells at G1 phase at 5 uM incubated for 72 hrs by flow cytometry analysis (reference value: 51.7+/-2%); type: functional; procedure, shortened: as §3
# BT-12 [27] = assay: Induction of cell cycle arrest in human BT-12 cells assessed as accumulation of cells at G1 phase at 20 uM incubated for 72 hrs by flow cytometry analysis (reference value: 65+/-3.9%); type: functional; procedure, shortened: as §2
# CHLA-266 [28] = assay: Induction of apoptosis in human CHLA-266 cells assessed as necrotic cells at 5 uM incubated for 72 hrs by flow cytometry analysis (Rvb= 5.4+/-1.0%); type: functional; procedure, shortened: as §1
# BT-12 [29] = assay: Induction of apoptosis in human BT-12 cells assessed as necrotic cells at 5 uM incubated for 72 hrs by flow cytometry analysis (reference value: 10.1+/-2.2%); type: functional; procedure, shortened: as §1
# CHLA-266 [30] = assay: Induction of cell cycle arrest in human CHLA-266 cells assessed as accumulation of cells at G1 phase at 10 uM incubated for 72 hrs by flow cytometry analysis (Rvb =74.1+/-3.2%); type: functional; procedure, shortened: as §2
# CHLA-266 [31] = assay: Induction of cell cycle arrest in human CHLA-266 cells assessed as accumulation of cells at G1 phase at 20 uM incubated for 72 hrs by flow cytometry analysis (reference value: 74.1+/-3.2%); type: functional; procedure, shortened: as §2
# BT-12 [32] = assay: Induction of apoptosis in human BT-12 cells assessed as necrotic cells incubated for 72 hrs by flow cytometry analysis; type: functional, cell-based; conditions: dose 5-20 µM; procedure, shortened: as §1
# G-401 [33] = assay: Induction of cell cycle arrest in human G-401 cells assessed as accumulation of cells at G1 phase incubated for 72 hrs by flow cytometry analysis; type: functional, cell-based; conditions: dose 5-20 µM; procedure, shortened: as §3
smiles,measurement,setting,value
COc1cc(-c2cn(C)c(=O)c3cnccc23)c(OC)cc1CN(C)C,Activity,G-401 [1],6.8%
same,Activity,BT-12 [2],Dose-Dependent Effect
same,Activity,CHLA-266 [3],Dose-Dependent Effect
same,Activity,G-401 [4],Dose-Dependent Effect
same,Activity,G-401 [5],59.5%
same,Activity,CHLA-266 [6],12.9%
same,IC50,CHLA-266 [7],> 100 µM
same,Activity,BT-12 [8],74%
same,Activity,BT-12 [9],73.1%
same,Activity,CHLA-266 [10],Active
same,IC50,BT-12 [11],17.2 µM
same,IC50,[12],22.3 µM
same,IC50,G-401 [13],10.8 µM
same,Activity,CHLA-266 [14],Dose-Dependent Effect
same,IC50,[15],10.8 µM
same,Activity,BT-12 [16],15.9%
same,IC50,G-401 [17],12.5 µM
same,Activity,G-401 [18],7.3%
same,IC50,[19],15.9 µM
same,IC50,BT-12 [20],> 100 µM
same,IC50,CHLA-266 [21],33.7 µM
same,Activity,G-401 [22],7.6%
same,Activity,CHLA-266 [23],80%
same,Activity,BT-12 [24],17.3%
same,Activity,CHLA-266 [25],11%
same,Activity,G-401 [26],57.6%
same,Activity,BT-12 [27],78.9%
same,Activity,CHLA-266 [28],10%
same,Activity,BT-12 [29],14.2%
same,Activity,CHLA-266 [30],81.2%
same,Activity,CHLA-266 [31],83.6%
same,Activity,BT-12 [32],Dose-Dependent Effect
same,Activity,G-401 [33],Dose-Dependent Effect
